Shown is part of a subset that was picked to be rich in hits.
PolyA inhibitor – polyadenylation inhibitors in yeast reporter cells, primary screen, luminescence, S. cerevisiae. AID 1875, 2009. S. cerevisiae SKY197-pL101 polyadenylation reporter, beta-gal luminescence; efflux-impaired pdr1/pdr3 knockout yeast; score 100 = 6 SD above DMSO. activity score, % at 12 µM. 0.02% of 300,000 active;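 active = lowest replicate activity score at least 50, where 100 means six control SD above control mean; inconclusive = lowest score under 50 but half or more replicates reach 50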;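 note: yeast exposed to compound for 9 h at 30 °C; higher score means more reporter readthrough which indicates perturbed polyadenylation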
L major viab – Leishmania major promastigote growth inhibition, primary screen. inhibition, % at 10 µM. Leishmania major promastigotes, resazurin fluorescence viability. AID 1063, 2008. 9% of 200,000 active; in the data active = inhibition above about 50%;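 note: promastigotes grown with compound for 44 hours at 28 °C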
NALP1 yeast inh – NALP1 inflammasome inhibitors in reconstituted yeast, colorimetric, S. cerevisiae, triplicate retest; S. cerevisiae NALP1/ASC/caspase-1 growth, X-gal OD620, 72 h; inhibition, % at 10 µM; 0.61% of 280,000 active; AID 2071, 2009; in the data active = inhibition mostly above about 24%, no sharp cut-off; inactive = mostly below about 32%
NALP3 yeast inh – NALP3 inflammasome inhibitors in reconstituted yeast, primary screen, luminescence, uHTS; AID 2825, 2010; 0.39% of 330,000 active; Yeast reconstituted NLRP3/ASC/caspase-1, beta-gal luminescence, 24 h; inhibition, % at 10 µM;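 active = inhibition of 50% or more; inactive = inhibition below 50%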;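 note: plate controls were induced DMSO wells for no effect and uninduced yeast grown without galactose for full effect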
T cruzi repl – inhibitors of intracellular T. cruzi growth, primary screen, luminescence, NIH3T3 host cells; inhibition, % (test concentration not listed); AID 1885, 2009; T. cruzi beta-gal in NIH3T3, 90 h; 1.4% of 300,000 active;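 active = mean inhibition across valid replicates above about 55%, limit read from the data; inconclusive = mean below that limit but half or more replicates reach it; inactive = mean below it, under half of replicates reach it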;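 note: signal also drops with host cell toxicity which is not excluded here; 0% = plate median of DMSO wells and 100% = zero luminescence signal; higher percent means less beta-gal luminescence so fewer parasites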
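Incubation – ≥90 h infection period, 3 h prior cell attachment · System – NIH/3T3 fibroblasts plus reporter T. cruzi · Doses – compound pinned at 50 nL/well, DMSO · Read-out basis – percent inhibition of parasite-derived β-gal signal · Signal – luminescent β-galactosidase signal after 60 min lysis · Also added – 5000 T. cruzi trypomastigotes/well · Medium – Low-serum DMEM with 2% FBS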
Calb FLC – C. albicans growth inhibition with fluconazole, primary screen, CaCi-2 strain, Alamar Blue fluorescence; growth inhibition, % (concentration not given with the values); C. albicans CaCi-2 (fluconazole-resistant clinical isolate) + fluconazole, 48 h; 0.57% of 300,000 active;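 active = growth inhibition above about 58% in most replicates, limit read from the data, passing the limit was not always enough; inconclusive = exactly half the replicates above a set limit; inactive = most replicates below a set limit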;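 note: all wells also contain fluconazole at 8 µg/ml as a sub-toxic cotreatment; 0% = median of DMSO wells and 100% = median of geldanamycin control wells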
* marks the source's active call; other numbers are inactive results; ? = inconclusive; . = not tested or not shown.

SMILES	PolyA inhibitor	L major viab	NALP1 yeast inh	NALP3 yeast inh	T cruzi repl	Calb FLC
COc1ccc(-c2csc(/C(C#N)=C\c3ccc(OC)c([N+](=O)[O-])c3)n2)cc1	-16	91*	-4	5	40	11
CC(C)(C)c1ccc(OCCCC(=O)NNC(=O)c2ccccc2O)cc1	-21	.	.	5	28	81*
Fc1ccccc1N=C1NN=C(c2ccccc2)CS1	-16	15	-2	24	4	0
Cc1ccc(NC(=O)C2C(C(=O)O)C3C=CC2C32CC2)cc1 (configuration not stated)	22	19	-9	-6	-8	79*
CCn1ccnc1CN(C)Cc1nc(-c2ccc(C(=O)OC)cc2)no1	-7	.	.	4	1	-5
Cc1cccc(NC(=O)/C(=C\c2ccc([N+](=O)[O-])o2)NC(=O)c2ccc(Cl)cc2)c1	.	0	22	.	.	.
COC(CN(C)C(C(=O)NC1CCCCC1)c1ccccc1)OC (configuration not stated)	-4	-6	2	0	-2	5
Cc1cnc(C(=O)OC(C)C(=O)Nc2cccc3ccccc23)cn1 (configuration not stated)	8	.	.	-9	-18	5
COc1c(Cl)cc(Cl)cc1/C=C/C(=O)c1ccc(NC(=O)c2cccs2)cc1	-7	100*	22	21	43	10
COC(=O)c1c(NC(=O)CSc2nnc3ccccn23)sc2c1CCC2	-4	56*	12	3	-1	2
COC(=O)CNC(c1ccccc1)c1cc(Br)ccc1NS(=O)(=O)c1ccccc1 (configuration not stated)	-3	22	12	8	5	-5
C=C(C(=O)c1ccccc1)C(C(=C)C(=O)c1ccccc1)c1ccc(OC)cc1	-6	.	-7	-15	55*	2
CCC(Oc1ccccc1)C(=O)N(C)CC(=O)N(CC(C)C)c1c(N)n(CC(C)C)c(=O)[nH]c1=O (configuration not stated)	-9	.	.	7	-7	1
CCOc1ccccc1Nc1nc(-c2sc(NC(=O)c3ccccc3)nc2C)cs1	-6	100*	3	14	7	-3
Cc1ccc(C(=O)NCCSc2ccc(Cl)cc2)cc1S(=O)(=O)Nc1ccccc1	24	97*	13	2	54	35
CC(C)(C)NC(=O)CN(Cc1ccc2c(c1)OCO2)C(=O)CNC(=O)c1cccs1	-11	1	8	4	-4	-4
Cc1cccc(N2CCN(C(=O)c3ccncc3)CC2C)c1 (configuration not stated)	18	-2	8	-3	-5	3
CC1CCN(S(=O)(=O)c2ccc(C(=O)N3CCCC3C(=O)O)cc2)CC1 (configuration not stated)	.	.	.	11	.	.
O=c1cc(CN2CCN(Cc3ccccc3)CC2)c2ccc(O)cc2o1	-6	.	1	32	56*	-8
CC(OC(=O)C1=Cc2ccccc2OC1)C(=O)NC1CCCC1 (configuration not stated)	-19	-2	28	7	13	-15
CC(C)n1cc(CN2CCC(n3nccc3NC(=O)C3CCCC3)CC2)cn1	9	.	19	16	23	-8
Cc1ccccc1NC(=O)c1ccc(CN2CCC(Cc3ccccc3)CC2)cc1	-6	53*	16	21	27	1
C=CCNC(=S)N/N=C/c1ccc(-c2ccc(OC)cc2)o1	-9	11	20	12	91*	104*
Cc1ccc(S(=O)(=O)N2CCN(Cc3cc(=O)n4ccccc4n3)CC2)c(C)c1	.	.	.	18	.	.
COc1ccccc1N1CCN(C(=O)CC(NC(=O)c2ccccc2Cl)c2ccccc2)CC1 (configuration not stated)	.	.	.	13	.	.
SMILES	PolyA inhibitor	L major viab	NALP1 yeast inh	NALP3 yeast inh	T cruzi repl	Calb FLC
COc1cccc(CN(C)c2nc(-c3cccs3)nc3ccccc23)c1	-19	92*	.	12	9	12
CC(C(=O)Nc1ccccc1Sc1ccccc1)N(c1ccccc1)S(C)(=O)=O (configuration not stated)	-11	99*	1	10	23	-17
CCOC(=O)c1c(-c2ccccc2)csc1NC(=O)c1cc(-c2ccccc2OC)on1	-3	.	.	6	16	-20
CCCN1CCN(S(=O)(=O)c2ccc(OC)c(Br)c2)CC1	-2	96*	-10	18	-10	-7
O=[N+]([O-])c1cc(Br)cc(/C=N/n2cnnc2)c1O	-39	-4	-32	33	46	14
COc1ccc(COC(=O)C2=C(C)NC(=O)NC2c2ccccc2OC(C)C)cc1 (configuration not stated)	5	.	8	10	10	11
CCN1CCN(CC(=O)Nc2sc3c(c2C#N)CCC(C)C3)CC1 (configuration not stated)	1	100*	10	1	28	-21
Cc1ccc(NS(=O)(=O)c2cc(NC(=O)C(C)Oc3ccccc3)ccc2C)c(C)c1 (configuration not stated)	22	98*	.	-1	7	25
O=C(O)C1CCCN1c1nc(C(F)(F)F)nc2ccccc12 (configuration not stated)	4	-5	-1	28	-7	-1
COc1ccc(-c2n[nH]c(C)c2-c2cnn(-c3ccccc3)c2)c(O)c1	-10	-12	-73	21	-1	95*
Cc1ccc(C2c3c(C)nn(-c4ccc([N+](=O)[O-])cc4)c3N=C3C(=O)Nc4ccccc4N32)cc1 (configuration not stated)	-24	99*	4	28	65*	63
CCN1CCCc2cc(CN(CCN3CCOCC3)C(=S)Nc3ccccc3C)ccc21	10	-2	2	10	35	15
Cc1nn(CC(=O)NCCc2ccccc2)c(C)c1[N+](=O)[O-]	-11	-4	24	4	-6	-14
CN(C)CCCN(C(=O)CCc1ccccc1)c1nc2c(F)cccc2s1	14	41	25	30	58*	-24
O=C(CNC(=O)c1ccc2ccccc2c1)NCc1ccc(F)cc1	15	.	18	12	-3	4
O=C(N/N=C/c1cccs1)c1ccc2c(c1)OCO2	13	-7	33	37	-15	-4
Cc1ccc(NC(=O)CSc2nncn2-c2ccccn2)cc1Cl	-5	.	25	7	2	-1
Clc1ccsc1-c1ccc2ccccc2n1	-28	0	44*	11	13	-31
CCCN1CCC(N2CCCC(C(=O)O)C2)CC1 (configuration not stated)	-2	2	0	16	15	0
O=C(N/N=C/c1c(O)ccc2ccccc12)c1[nH]ncc1Br	3	100*	7	5	25	46
COc1cc(CNC2CCCC2)cc(Cl)c1OCc1ccccc1F	-9	100*	35	11	58*	-35
O=C1CC(N2CCC(c3nc4ccccc4[nH]3)CC2)C(=O)N1c1ccccc1F (configuration not stated)	10	-4	32*	-5	4	-31
